Here are results for twelve molecules from ChEMBL document CHEMBL1147582, “Approaches towards the stabilization of hemiaminal function at ornithine unit of mulundocandin” (2004).

Assay type in all cases: functional
The test system of test [1] is Candida albicans. Briefly: Antifungal activity against Candida albicans at a concentration of 1 mg/mL in MeOH. The gist of the method:
(§1)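 Standard agar-well diffusion on Sabouraud agar bioassay plates, seeded with C. albicans strain IV or A. fumigatus strain AF-1. Read-out is the inhibition zone produced around the well. Zone appearance is scored as hazy, very hazy, hazy diffused or very hazy diffused, and judged against the zone of the parent mulundocandin.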

Test [2] has as its system Aspergillus fumigatus. Briefly: Antifungal activity against Aspergillus fumigatus at a concentration of 2 mg/mL in MeOH; Zone: hazy diffused. The gist of the method:
as §1

Test [3] concerns Candida albicans. Kind of test: Antifungal activity against Candida albicans at a concentration of 5 mg/mL in MeOH. In a few lines: as §1
Test [4] concerns Aspergillus fumigatus. Kind of test: Antifungal activity against Aspergillus fumigatus at a concentration of 5 mg/mL in MeOH; Zone: hazy diffused. The gist of the method:
as §1

Test [5] has as its system Candida albicans. Kind of test: Antifungal activity against Candida albicans at an intraperitoneal dose of 20 mg/kg twice a day for 6 days in mice in experiment 1. The gist of the method: (§2)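 Swiss mice infected with C. albicans; compounds given intraperitoneally at 20 mg/kg, ×6, b.i.d. Kidneys homogenized and colony-forming units counted per gram of kidney (approximate). Untreated infected control group included; fluconazole at the same dose used as standard.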

In test [6] the test system is Candida albicans. Kind of test: Antifungal activity against Candida albicans at an intraperitoneal dose of 20 mg/kg twice a day for 6 days in mice in experiment 2. The gist of the method:
as §2

Test [7] concerns Aspergillus fumigatus. Kind of test: Antifungal activity against Aspergillus fumigatus at a concentration of 1 mg/mL in MeOH; Zone: hazy. In a few lines: as §1
For test [8], the system named is Candida albicans. Briefly: Antifungal activity against Candida albicans at an intraperitoneal dose of 20 mg/kg twice a day for 6 days in mice. In a few lines:
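Swiss mice were infected with C. albicans and treated intraperitoneally at 20 mg/kg ×6, b.i.d. Kidneys were homogenized and the approximate CFU per gm kidney was counted. Comparator groups were the parent compound, fluconazole and untreated infected controls.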

In test [9] the test system is Candida albicans. Briefly: Antifungal activity against Candida albicans at a concentration of 1 mg/mL in MeOH; Zone: hazy. The gist of the method:
as §1

Test [10] relates to Aspergillus fumigatus. Briefly: Antifungal activity against Aspergillus fumigatus at a concentration of 5 mg/mL in MeOH; Zone: hazy. In a few lines: as §1
Test [11] concerns Aspergillus fumigatus. Kind of test: Antifungal activity against Aspergillus fumigatus at a concentration of 2 mg/mL in MeOH; Zone: hazy. In a few lines: as §1
Test [12] relates to Aspergillus fumigatus. Briefly: Antifungal activity against Aspergillus fumigatus at a concentration of 2 mg/mL in MeOH; Zone: very hazy. In a few lines: as §1
Test [13] relates to Aspergillus fumigatus. Briefly: Antifungal activity against Aspergillus fumigatus at a concentration of 2 mg/mL in MeOH; Zone: diffused. In a few lines:
as §1

Test [14] relates to Aspergillus fumigatus. Briefly: Antifungal activity against Aspergillus fumigatus at a concentration of 5 mg/mL in MeOH; Zone: very hazy diffused. The gist of the method:
as §1

Test [15] deals with Candida albicans. Kind of test: Antifungal activity against Candida albicans at a concentration of 2 mg/mL in MeOH; Zone: hazy. The gist of the method:
as §1

The test system of test [16] is Aspergillus fumigatus. Kind of test: Antifungal activity against Aspergillus fumigatus at a concentration of 2 mg/mL in MeOH; Zone: very hazy diffused. In a few lines:
as §1

The test system of test [17] is Candida albicans. Kind of test: Antifungal activity against Candida albicans at a concentration of 0.1 mg/mL in MeOH. In a few lines: as §1
For test [18], the system named is Candida albicans. Briefly: Antifungal activity against Candida albicans at a concentration of 1.1 mg/mL in MeOH. The gist of the method:
as §1

In test [19] the test system is Aspergillus fumigatus. Briefly: Antifungal activity against Aspergillus fumigatus at a concentration of 1.1 mg/mL in MeOH; Zone: hazy diffused. The gist of the method:
as §1

For the molecule `CCC(C)CCCCCCCCCCC(=O)N[C@@H]1C[C@H](O)C(C#N)NC(=O)[C@@H]2[C@@H](O)[C@@H](C)CN2C(=O)[C@H](CO)NC(=O)[C@H]([C@@H](O)[C@H](O)c2ccc(O)cc2)NC(=O)[C@@H]2C[C@@H](O)CN2C(=O)[C@H]([C@@H](C)O)NC1=O` (some centres undefined), the Zone size with Candida albicans [1] was 19 mm; in the test on Aspergillus fumigatus [2] it was 20 mm; with Candida albicans [3], 25 mm; with Aspergillus fumigatus [4], 27 mm.
Turning to `OC(Cn1cncn1)(Cn1cncn1)c1ccc(F)cc1F` [FLUCONAZOLE], the “Approximate colony formation unit” value in the test on Candida albicans [5] is 380000 (g kidney)-1; with Candida albicans [6], 10000 (g kidney)-1.
Turning to `CCC(C)CCCCCCCCCCC(=O)N[C@@H]1C[C@@H](O)CNC(=O)[C@@H]2[C@@H](O)[C@@H](C)CN2C(=O)[C@H](CO)NC(=O)[C@H]([C@@H](O)Cc2ccc(O)cc2)NC(=O)[C@@H]2C[C@@H](O)CN2C(=O)[C@H]([C@@H](C)O)NC1=O` (some centres undefined), the Zone size in the test on Aspergillus fumigatus [7] was 25 mm; in the test with Aspergillus fumigatus [2], 30 mm; in the test on Candida albicans [3] it was 38 mm; with Aspergillus fumigatus [4] it was 35 mm; with Candida albicans [9], 24 mm. Also, the “Approximate colony formation unit” value with Candida albicans [8] is listed as 7700000 (g kidney)-1.
For `CCC(C)CCCCCCCCCCC(=O)N[C@@H]1C[C@@H](O)CNC(=O)[C@@H]2[C@@H](O)[C@@H](C)CN2C(=O)[C@H](CO)NC(=O)[C@H]([C@@H](O)C(O)c2ccc(O)cc2)NC(=O)[C@@H]2C[C@@H](O)CN2C(=O)[C@H]([C@@H](C)O)NC1=O` (some centres undefined), the Zone size was 25 mm in the test with Candida albicans [1], 23 mm with Aspergillus fumigatus [2], 29 mm with Candida albicans [3] and 25 mm in the test on Aspergillus fumigatus [4].
Turning to `CCC(C)CCCCCCCCCCC(=O)N[C@@H]1C[C@@H](O)C(CN)NC(=O)[C@@H]2[C@@H](O)[C@@H](C)CN2C(=O)C(CO)NC(=O)C([C@@H](O)[C@H](O)c2ccc(O)cc2)NC(=O)[C@@H]2C[C@@H](O)CN2C(=O)C(C(C)O)NC1=O` (some centres undefined), the Zone size stood at 22 mm in the test on Candida albicans [1], 23 mm with Aspergillus fumigatus [2], 25 mm with Candida albicans [3] and 25 mm with Aspergillus fumigatus [4].
In the case of `CCC(C)CCCCCCCCCCC(=O)N[C@@H]1C[C@@H](O)C(OCc2ccccc2)NC(=O)[C@@H]2[C@@H](O)[C@@H](C)CN2C(=O)C(CO)NC(=O)C([C@@H](O)[C@H](O)c2ccc(O)cc2)NC(=O)[C@@H]2C[C@@H](O)CN2C(=O)C(C(C)O)NC1=O` (some centres undefined), the Zone size was determined as 26 mm with Aspergillus fumigatus [10], 24 mm in the test on Aspergillus fumigatus [11] and 16 mm in the test with Candida albicans [3].
Turning to `CCC(C)CCCCCCCCCCC(=O)N[C@@H]1C[C@@H](O)C(S(=O)(=O)CC(=O)OC)NC(=O)[C@@H]2[C@@H](O)[C@@H](C)CN2C(=O)C(CO)NC(=O)C([C@@H](O)[C@H](O)c2ccc(O)cc2)NC(=O)[C@@H]2C[C@@H](O)CN2C(=O)C(C(C)O)NC1=O` (some centres undefined), the Zone size in the test on Candida albicans [1] worked out at 20 mm; with Candida albicans [3], 26 mm; in the test with Aspergillus fumigatus [12], 24 mm; in the test on Aspergillus fumigatus [4] it was 29 mm.
Regarding `CCC(C)CCCCCCCCCCC(=O)N[C@@H]1C[C@@H](O)C(OC)NC(=O)[C@@H]2[C@@H](O)[C@@H](C)CN2C(=O)C(CO)NC(=O)C([C@@H](O)[C@H](O)c2ccc(O)cc2)NC(=O)[C@@H]2C[C@@H](O)CN2C(=O)C(C(C)O)NC1=O` (some centres undefined), the Zone size is 37 mm in the test with Aspergillus fumigatus [13]; 25 mm in the test on Candida albicans [1]; 24 mm in the test with Aspergillus fumigatus [11]; 35 mm in the test on Aspergillus fumigatus [14]; 27 mm with Candida albicans [3]; 26 mm in the test with Candida albicans [15].
On to `CCC(C)CCCCCCCCCCC(=O)N[C@@H]1C[C@@H](O)C(O)NC(=O)[C@@H]2[C@@H](O)[C@@H](C)CN2C(=O)[C@H](CO)NC(=O)[C@H]([C@@H](O)Cc2ccc(O)cc2)NC(=O)[C@@H]2C[C@@H](O)CN2C(=O)[C@H]([C@@H](C)O)NC1=O` (some centres undefined), for which the Zone size in the test with Candida albicans [1] and with Aspergillus fumigatus [2] was 30 mm throughout. In the test on Candida albicans [8], the “Approximate colony formation unit” value is 180000000 (g kidney)-1.
With `CCC(C)CCCCCCCCCCC(=O)N[C@@H]1C[C@@H](O)[C@H](O)NC(=O)[C@@H]2[C@@H](O)[C@@H](C)CN2C(=O)[C@H](CO)NC(=O)[C@H]([C@@H](O)[C@H](O)c2ccc(O)cc2)NC(=O)[C@@H]2C[C@@H](O)CN2C(=O)[C@H]([C@@H](C)O)NC1=O` (some centres undefined), the Zone size in the test with Aspergillus fumigatus [16] came out at 35 mm; in the test on Candida albicans [17], 24 mm; in the test on Candida albicans [18] it was 29 mm; with Aspergillus fumigatus [19] it was 29 mm. Also, the “Approximate colony formation unit” value in the test on Candida albicans [5] is recorded as 150000000 (g kidney)-1; in the test on Candida albicans [6], 12500000 (g kidney)-1.
`CCC(C)CCCCCCCCCCC(=O)N[C@@H]1C[C@@H](O)C(c2ccc(OC)c(OC)c2)NC(=O)[C@@H]2[C@@H](O)[C@@H](C)CN2C(=O)C(CO)NC(=O)C([C@@H](O)[C@H](O)c2ccc(O)cc2)NC(=O)[C@@H]2C[C@@H](O)CN2C(=O)C(C(C)O)NC1=O` (some centres undefined): the Zone size in the test with Candida albicans [1] was 24 mm; in the test on Aspergillus fumigatus [2] it was 30 mm; in the test with Candida albicans [3] it was 29 mm; in the test with Aspergillus fumigatus [4], 32 mm.
On to `CCC(C)CCCCCCCCCCC(=O)N[C@@H]1C[C@@H](O)[C@H](OCc2ccccc2)NC(=O)[C@@H]2[C@@H](O)[C@@H](C)CN2C(=O)C(CO)NC(=O)C([C@@H](O)Cc2ccc(O)cc2)NC(=O)[C@@H]2C[C@@H](O)CN2C(=O)C(C(C)O)NC1=O` (some centres undefined), for which the Zone size in the test with Aspergillus fumigatus [2] worked out at 15 mm; in the test with Candida albicans [3], 17 mm; in the test with Aspergillus fumigatus [4], 18 mm.
